Test results from ChEMBL document CHEMBL1122605, “Synthesis and evaluation of radioiodinated (E)-18-iodo-17-octadecenoic acid as a model iodoalkenyl fatty acid for myocardial imaging” (J Med Chem, 1984).
Values joined by “and” are separate entries in the source; they are usually repeats but may differ in a detail not shown here. Equal values may be shown once. Blank lines part the entries; values can stand above or below the compound they belong to.

Tests used:
[1] = tested on: Rattus norvegicus; test: Distribution of the [125I]-labeled compound in heart tissue of female Fischer 344 rat 5 min after intravenous administration. Value in the parentheses is ratio of distribution in heart and blood; assay type: ADME, organism-based; conditions: in vivo
Outline: (§1)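 Radioiodinated ([125I]) fatty acid formulated in 6% bovine serum albumin solution (10% EtOH), passed through a 0.22-µm filter, injected into a lateral tail vein of female Fischer 344 rats. Tissues taken at set times post-injection; radioactivity expressed as percent injected dose/g tissue (mean, range), with heart:blood ratio calculated from heart and blood values.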

[2] = tested on: Rattus norvegicus; test: Distribution of the [125I]-labeled compound in heart tissue of female Fischer 344 rat 120 min after intravenous administration. Value in the parentheses is ratio of distribution in heart and blood; assay type: ADME, organism-based; conditions: in vivo, 2 h; outline: as §1
[3] = tested on: Rattus norvegicus; test: Distribution of the [125I]-labeled compound in liver of female Fischer 344 rat 5 min after intravenous administration.; assay type: ADME, organism-based; conditions: in vivo
Outline: (§2)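 Tissues were sampled at the stated times after injection. Radioactivity is expressed as mean (range) percent injected dose/g tissue. Heart:blood ratios were calculated from these tissue values.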

[4] = tested on: Rattus norvegicus; test: Distribution of the [125I]-labeled compound in heart tissue of female Fischer 344 rat 30 min after intravenous administration.; assay type: ADME, organism-based; conditions: in vivo, 0.5 h; outline: as §2
[5] = tested on: Rattus norvegicus; test: Distribution of the [125I]-labeled compound in thyroid of female Fischer 344 rat 30 min after intravenous administration.; assay type: ADME, organism-based, Thyroid gland; conditions: in vivo, 0.5 h; outline: as §2
[6] = tested on: Rattus norvegicus; test: Distribution of the [125I]-labeled compound in liver of female Fischer 344 rat 1 hr after intravenous administration.; assay type: ADME, organism-based; conditions: in vivo; outline: as §2
[7] = tested on: Rattus norvegicus; test: Distribution of the [125I]-labeled compound in blood of female Fischer 344 rat 4 hr after intravenous administration.; assay type: ADME, organism-based; conditions: in vivo; outline: as §2
[8] = tested on: Rattus norvegicus; test: Distribution of the [125I]-labeled compound in thyroid of female Fischer 344 rat 1 hr after intravenous administration.; assay type: ADME, organism-based, Thyroid gland; conditions: in vivo; outline: as §2
[9] = tested on: Rattus norvegicus; test: Distribution of the [125I]-labeled compound in lungs of female Fischer 344 rat 1 day after intravenous administration.; assay type: ADME, organism-based, Lung; conditions: in vivo, 24 h; outline: as §2
[10] = tested on: Rattus norvegicus; test: Distribution of the [125I]-labeled compound in lungs of female Fischer 344 rat 30 min after intravenous administration.; assay type: ADME, organism-based, Lung; conditions: in vivo, 0.5 h; outline: as §2
[11] = tested on: Rattus norvegicus; test: Distribution of the [125I]-labeled compound in thyroid of female Fischer 344 rat 4 hr after intravenous administration.; assay type: ADME, organism-based, Thyroid gland; conditions: in vivo; outline: as §2
[12] = tested on: Rattus norvegicus; test: Distribution of the [125I]-labeled compound in heart tissue of female Fischer 344 rat 5 min after intravenous administration.; assay type: ADME, organism-based; conditions: in vivo; outline: as §2
[13] = tested on: Rattus norvegicus; test: Distribution of the [125I]-labeled compound in liver of female Fischer 344 rat 4 hr after intravenous administration.; assay type: ADME, organism-based; conditions: in vivo; outline: as §2
[14] = tested on: Rattus norvegicus; test: Distribution of the [125I]-labeled compound in liver of female Fischer 344 rat 30 min after intravenous administration.; assay type: ADME, organism-based; conditions: in vivo, 0.5 h; outline: as §2
[15] = tested on: Rattus norvegicus; test: Ratio of the distribution of [125I]-labeled compound in heart/blood of female Fischer 344 rat 4 hr after intravenous administration.; assay type: ADME, organism-based; conditions: other tissue; outline: as §2
[16] = tested on: Rattus norvegicus; test: Distribution of the [125I]-labeled compound in lungs of female Fischer 344 rat 1 hr after intravenous administration.; assay type: ADME, organism-based, Lung; conditions: in vivo; outline: as §2
[17] = tested on: Rattus norvegicus; test: Distribution of the [125I]-labeled compound in liver of female Fischer 344 rat 1 day after intravenous administration.; assay type: ADME, organism-based; conditions: in vivo, 24 h; outline: as §2
[18] = tested on: Rattus norvegicus; test: Distribution of the [125I]-labeled compound in blood of female Fischer 344 rat 1 hr after intravenous administration.; assay type: ADME, organism-based; conditions: in vivo; outline: as §2
[19] = tested on: Rattus norvegicus; test: Distribution of the [125I]-labeled compound in thyroid of female Fischer 344 rat 5 min after intravenous administration.; assay type: ADME, organism-based, Thyroid gland; conditions: in vivo; outline: as §2
[20] = tested on: Rattus norvegicus; test: Distribution of the [125I]-labeled compound in thyroid of female Fischer 344 rat 2 hr after intravenous administration.; assay type: ADME, organism-based, Thyroid gland; conditions: in vivo; outline: as §2
[21] = tested on: Rattus norvegicus; test: Distribution of the [125I]-labeled compound in thyroid of female Fischer 344 rat 1 day after intravenous administration.; assay type: ADME, organism-based, Thyroid gland; conditions: in vivo, 24 h; outline: as §2
[22] = tested on: Rattus norvegicus; test: Ratio of the distribution of [125I]-labeled compound in heart/blood of female Fischer 344 rat 1 hr after intravenous administration.; assay type: ADME, organism-based; conditions: other tissue; outline: as §2
[23] = tested on: Rattus norvegicus; test: Ratio of the distribution of [125I]-labeled compound in heart/blood of female Fischer 344 rat 5 min after intravenous administration.; assay type: ADME, organism-based; conditions: in vivo; outline: as §2
[24] = tested on: Rattus norvegicus; test: Distribution of the [125I]-labeled compound in kidney of female Fischer 344 rat 30 min after intravenous administration.; assay type: ADME, organism-based; conditions: in vivo, 0.5 h; outline: as §2
[25] = tested on: Rattus norvegicus; test: Ratio of the distribution of [125I]-labeled compound in heart/blood of female Fischer 344 rat 2 hr after intravenous administration.; assay type: ADME, organism-based; conditions: other tissue; outline: as §2
[26] = tested on: Rattus norvegicus; test: Distribution of the [125I]-labeled compound in liver of female Fischer 344 rat 2 hr after intravenous administration.; assay type: ADME, organism-based; conditions: in vivo; outline: as §2
[27] = tested on: Rattus norvegicus; test: Distribution of the [125I]-labeled compound in kidney of female Fischer 344 rat 5 min after intravenous administration.; assay type: ADME, organism-based; conditions: in vivo; outline: as §2
[28] = tested on: Rattus norvegicus; test: Distribution of the [125I]-labeled compound in kidney of female Fischer 344 rat 2 hr after intravenous administration.; assay type: ADME, organism-based; conditions: in vivo; outline: as §2
[29] = tested on: Rattus norvegicus; test: Distribution of the [125I]-labeled compound in lungs of female Fischer 344 rat 5 min after intravenous administration.; assay type: ADME, organism-based, Lung; conditions: in vivo; outline: as §2
[30] = tested on: Rattus norvegicus; test: Distribution of the [125I]-labeled compound in heart tissue of female Fischer 344 rat 1 hr after intravenous administration.; assay type: ADME, organism-based; conditions: in vivo; outline: as §2
[31] = tested on: Rattus norvegicus; test: Ratio of the distribution of [125I]-labeled compound in heart/blood of female Fischer 344 rat 1 day after intravenous administration.; assay type: ADME, organism-based; conditions: other tissue, 24 h; outline: as §2
[32] = tested on: Rattus norvegicus; test: Distribution of the [125I]-labeled compound in heart tissue of female Fischer 344 rat 4 hr after intravenous administration.; assay type: ADME, organism-based; conditions: in vivo; outline: as §2
[33] = tested on: Rattus norvegicus; test: Distribution of the [125I]-labeled compound in heart tissue of female Fischer 344 rat 1 day after intravenous administration.; assay type: ADME, organism-based; conditions: in vivo, 24 h; outline: as §2
[34] = tested on: Rattus norvegicus; test: Distribution of the [125I]-labeled compound in kidney of female Fischer 344 rat 1 hr after intravenous administration.; assay type: ADME, organism-based; conditions: in vivo; outline: as §2
[35] = tested on: Rattus norvegicus; test: Distribution of the [125I]-labeled compound in heart tissue of female Fischer 344 rat 2 hr after intravenous administration.; assay type: ADME, organism-based; conditions: in vivo; outline: as §2
[36] = tested on: Rattus norvegicus; test: Distribution of the [125I]-labeled compound in blood of female Fischer 344 rat 2 hr after intravenous administration.; assay type: ADME, organism-based; conditions: in vivo; outline: as §2
[37] = tested on: Rattus norvegicus; test: Distribution of the [125I]-labeled compound in blood of female Fischer 344 rat 1 day after intravenous administration.; assay type: ADME, organism-based; conditions: in vivo, 24 h; outline: as §2
[38] = tested on: Rattus norvegicus; test: Distribution of the [125I]-labeled compound in blood of female Fischer 344 rat 5 min after intravenous administration.; assay type: ADME, organism-based; conditions: in vivo; outline: as §2
[39] = tested on: Rattus norvegicus; test: Distribution of the [125I]-labeled compound in kidney of female Fischer 344 rat 1 day after intravenous administration.; assay type: ADME, organism-based; conditions: in vivo, 24 h; outline: as §2
[40] = tested on: Rattus norvegicus; test: Distribution of the [125I]-labeled compound in blood of female Fischer 344 rat 30 min after intravenous administration.; assay type: ADME, organism-based; conditions: in vivo, 0.5 h; outline: as §2
[41] = tested on: Rattus norvegicus; test: Distribution of the [125I]-labeled compound in kidney of female Fischer 344 rat 4 hr after intravenous administration.; assay type: ADME, organism-based; conditions: in vivo; outline: as §2

SMILES: O=C(O)CCCCC[Te]CCCCCCCCC/C=C/I
Injected dose/g tissue [1]: 3.5%
Injected dose/g tissue [2]: 2.9%

SMILES: O=C(O)CCCCCCCCCCC[Te]CCC/C=C/I
Injected dose/g tissue [1]: 1.5%
Injected dose/g tissue [2]: 1%

SMILES: O=C(O)CCC[Te]CCCCCCCCCCC/C=C/I
Injected dose/g tissue [1]: 3.9%
Injected dose/g tissue [2]: 3.6%

SMILES: O=C(O)CCCCCCC[Te]CCCCCCC/C=C/I
Injected dose/g tissue [1]: 4.8%
Injected dose/g tissue [2]: 3.9%

Injected dose/g tissue [3]: 8.65%
Injected dose/g tissue [4]: 2.69%
Injected dose/g tissue [5]: 20.88%
Injected dose/g tissue [6]: 4.83%
Injected dose/g tissue [7]: 0.27%
Injected dose/g tissue [8]: 27.18%
Injected dose/g tissue [9]: 0.59%
Injected dose/g tissue [10]: 1.03%
Injected dose/g tissue [11]: 153%
Injected dose/g tissue [12]: 3.17%
Injected dose/g tissue [13]: 3.08%
Injected dose/g tissue [14]: 7.81%
Heart/blood ratio [15]: 3.5
Injected dose/g tissue [16]: 0.82%
Injected dose/g tissue [17]: 0.6%
Injected dose/g tissue [18]: 0.28%
Injected dose/g tissue [19]: 9.29%
Injected dose/g tissue [20]: 61%
Injected dose/g tissue [21]: 350%
Heart/blood ratio [22]: 7.6
ratio [23]: 10.6 and 6.7
Injected dose/g tissue [24]: 0.7%
Heart/blood ratio [25]: 6.6
Injected dose/g tissue [26]: 4.04%
Injected dose/g tissue [27]: 0.82%
Injected dose/g tissue [28]: 0.63%
Injected dose/g tissue [29]: 1.02%
Injected dose/g tissue [30]: 2.09%
Heart/blood ratio [31]: 4.8
Injected dose/g tissue [32]: 0.94%
Injected dose/g tissue [33]: 0.32%
Injected dose/g tissue [34]: 0.62%
Injected dose/g tissue [35]: 1.72%
Injected dose/g tissue [36]: 0.28%
Injected dose/g tissue [37]: 0.07%
Injected dose/g tissue [38]: 0.3%
Injected dose/g tissue [39]: 0.32%
Injected dose/g tissue [40]: 0.4%
Injected dose/g tissue [41]: 0.55%
SMILES: O=C(O)CCCCCCCCCCCCCCC/C=C/I

SMILES: O=C(O)CCCCCCCCC[Te]CCCCC/C=C/I
Injected dose/g tissue [1]: 3.1%
Injected dose/g tissue [2]: 3.8%
